In ChEMBL document CHEMBL5620393, “New aryl and acylsulfonamides as state-dependent inhibitors of Nav1.3 voltage-gated sodium channel” (Eur J Med Chem, 2023):
Activity calls are given as the source filed them. The rule behind the calls is not given here.

Experiments:
HepG2 = experiment: Cytotoxicity against human HepG2 cells
[1] = target: T1, Sodium channel protein type 3 subunit alpha (Homo sapiens, UniProt Q9NY46); experiment: Inhibition of human Nav1.3 expressed in CHO cells under resting state by automated patch clamp electrophysiology analysis; type: cell-based
T1 sequence (Q9NY46 whole entry): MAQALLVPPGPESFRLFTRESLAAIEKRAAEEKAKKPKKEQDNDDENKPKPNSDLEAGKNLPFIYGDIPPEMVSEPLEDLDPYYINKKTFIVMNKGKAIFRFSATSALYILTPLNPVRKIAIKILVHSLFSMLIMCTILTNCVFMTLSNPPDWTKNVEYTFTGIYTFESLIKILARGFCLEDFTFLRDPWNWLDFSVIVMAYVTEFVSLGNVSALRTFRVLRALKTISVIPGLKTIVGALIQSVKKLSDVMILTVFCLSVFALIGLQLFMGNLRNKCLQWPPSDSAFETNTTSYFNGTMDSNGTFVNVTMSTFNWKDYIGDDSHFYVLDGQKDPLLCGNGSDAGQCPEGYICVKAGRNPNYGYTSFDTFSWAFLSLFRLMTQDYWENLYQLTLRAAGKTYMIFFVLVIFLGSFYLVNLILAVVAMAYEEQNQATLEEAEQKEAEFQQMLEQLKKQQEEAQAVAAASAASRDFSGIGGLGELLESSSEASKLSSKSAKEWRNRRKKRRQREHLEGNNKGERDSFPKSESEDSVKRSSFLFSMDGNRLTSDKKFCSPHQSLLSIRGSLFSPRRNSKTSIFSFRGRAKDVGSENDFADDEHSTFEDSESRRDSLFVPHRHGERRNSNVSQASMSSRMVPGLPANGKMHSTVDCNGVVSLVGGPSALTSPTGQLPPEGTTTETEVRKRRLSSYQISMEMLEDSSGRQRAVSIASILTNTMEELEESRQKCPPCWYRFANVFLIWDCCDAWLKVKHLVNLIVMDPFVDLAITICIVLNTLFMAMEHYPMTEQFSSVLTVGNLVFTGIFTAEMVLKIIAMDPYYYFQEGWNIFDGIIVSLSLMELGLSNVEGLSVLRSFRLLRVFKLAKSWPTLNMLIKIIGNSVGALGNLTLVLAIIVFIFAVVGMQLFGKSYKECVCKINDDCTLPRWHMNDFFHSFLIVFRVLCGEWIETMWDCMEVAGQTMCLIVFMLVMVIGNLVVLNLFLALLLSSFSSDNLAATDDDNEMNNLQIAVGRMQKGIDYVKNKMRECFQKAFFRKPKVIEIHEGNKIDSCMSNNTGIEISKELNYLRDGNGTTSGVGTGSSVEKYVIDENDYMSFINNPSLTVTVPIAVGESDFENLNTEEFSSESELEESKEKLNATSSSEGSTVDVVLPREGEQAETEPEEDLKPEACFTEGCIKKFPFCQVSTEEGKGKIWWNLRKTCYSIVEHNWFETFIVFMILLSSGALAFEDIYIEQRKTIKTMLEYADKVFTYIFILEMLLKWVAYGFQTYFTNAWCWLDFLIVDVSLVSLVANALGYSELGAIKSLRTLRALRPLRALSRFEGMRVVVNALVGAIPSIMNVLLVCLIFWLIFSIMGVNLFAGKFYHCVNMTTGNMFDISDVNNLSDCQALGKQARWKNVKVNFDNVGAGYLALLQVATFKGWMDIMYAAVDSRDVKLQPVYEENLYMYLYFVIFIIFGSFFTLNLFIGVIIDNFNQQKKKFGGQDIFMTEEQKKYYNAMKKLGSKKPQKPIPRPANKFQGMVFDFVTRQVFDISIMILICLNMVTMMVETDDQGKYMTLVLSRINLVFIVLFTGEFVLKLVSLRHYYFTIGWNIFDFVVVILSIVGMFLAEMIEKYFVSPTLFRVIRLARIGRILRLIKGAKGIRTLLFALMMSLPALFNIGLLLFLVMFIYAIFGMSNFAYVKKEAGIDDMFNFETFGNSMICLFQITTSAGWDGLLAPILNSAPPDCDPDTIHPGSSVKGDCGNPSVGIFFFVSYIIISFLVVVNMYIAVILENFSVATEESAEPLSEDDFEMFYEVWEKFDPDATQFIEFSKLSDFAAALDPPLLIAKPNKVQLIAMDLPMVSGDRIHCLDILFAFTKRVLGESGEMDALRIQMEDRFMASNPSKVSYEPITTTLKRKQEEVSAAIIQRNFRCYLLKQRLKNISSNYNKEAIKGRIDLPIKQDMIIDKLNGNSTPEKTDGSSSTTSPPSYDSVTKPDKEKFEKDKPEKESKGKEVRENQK

[2] = target: T1, Sodium channel protein type 3 subunit alpha; experiment: Inhibition of human Nav1.3 expressed in CHO cells under inactivated state by automated patch clamp electrophysiology analysis; type: cell-based
[3] = target: T2, Sodium channel protein type 5 subunit alpha (Homo sapiens, UniProt Q14524); experiment: Inhibition of human Nav1.5 expressed in CHO cells under tonic pulse 1 by automated patch clamp electrophysiology analysis; type: cell-based
T2 sequence (Q14524 whole entry): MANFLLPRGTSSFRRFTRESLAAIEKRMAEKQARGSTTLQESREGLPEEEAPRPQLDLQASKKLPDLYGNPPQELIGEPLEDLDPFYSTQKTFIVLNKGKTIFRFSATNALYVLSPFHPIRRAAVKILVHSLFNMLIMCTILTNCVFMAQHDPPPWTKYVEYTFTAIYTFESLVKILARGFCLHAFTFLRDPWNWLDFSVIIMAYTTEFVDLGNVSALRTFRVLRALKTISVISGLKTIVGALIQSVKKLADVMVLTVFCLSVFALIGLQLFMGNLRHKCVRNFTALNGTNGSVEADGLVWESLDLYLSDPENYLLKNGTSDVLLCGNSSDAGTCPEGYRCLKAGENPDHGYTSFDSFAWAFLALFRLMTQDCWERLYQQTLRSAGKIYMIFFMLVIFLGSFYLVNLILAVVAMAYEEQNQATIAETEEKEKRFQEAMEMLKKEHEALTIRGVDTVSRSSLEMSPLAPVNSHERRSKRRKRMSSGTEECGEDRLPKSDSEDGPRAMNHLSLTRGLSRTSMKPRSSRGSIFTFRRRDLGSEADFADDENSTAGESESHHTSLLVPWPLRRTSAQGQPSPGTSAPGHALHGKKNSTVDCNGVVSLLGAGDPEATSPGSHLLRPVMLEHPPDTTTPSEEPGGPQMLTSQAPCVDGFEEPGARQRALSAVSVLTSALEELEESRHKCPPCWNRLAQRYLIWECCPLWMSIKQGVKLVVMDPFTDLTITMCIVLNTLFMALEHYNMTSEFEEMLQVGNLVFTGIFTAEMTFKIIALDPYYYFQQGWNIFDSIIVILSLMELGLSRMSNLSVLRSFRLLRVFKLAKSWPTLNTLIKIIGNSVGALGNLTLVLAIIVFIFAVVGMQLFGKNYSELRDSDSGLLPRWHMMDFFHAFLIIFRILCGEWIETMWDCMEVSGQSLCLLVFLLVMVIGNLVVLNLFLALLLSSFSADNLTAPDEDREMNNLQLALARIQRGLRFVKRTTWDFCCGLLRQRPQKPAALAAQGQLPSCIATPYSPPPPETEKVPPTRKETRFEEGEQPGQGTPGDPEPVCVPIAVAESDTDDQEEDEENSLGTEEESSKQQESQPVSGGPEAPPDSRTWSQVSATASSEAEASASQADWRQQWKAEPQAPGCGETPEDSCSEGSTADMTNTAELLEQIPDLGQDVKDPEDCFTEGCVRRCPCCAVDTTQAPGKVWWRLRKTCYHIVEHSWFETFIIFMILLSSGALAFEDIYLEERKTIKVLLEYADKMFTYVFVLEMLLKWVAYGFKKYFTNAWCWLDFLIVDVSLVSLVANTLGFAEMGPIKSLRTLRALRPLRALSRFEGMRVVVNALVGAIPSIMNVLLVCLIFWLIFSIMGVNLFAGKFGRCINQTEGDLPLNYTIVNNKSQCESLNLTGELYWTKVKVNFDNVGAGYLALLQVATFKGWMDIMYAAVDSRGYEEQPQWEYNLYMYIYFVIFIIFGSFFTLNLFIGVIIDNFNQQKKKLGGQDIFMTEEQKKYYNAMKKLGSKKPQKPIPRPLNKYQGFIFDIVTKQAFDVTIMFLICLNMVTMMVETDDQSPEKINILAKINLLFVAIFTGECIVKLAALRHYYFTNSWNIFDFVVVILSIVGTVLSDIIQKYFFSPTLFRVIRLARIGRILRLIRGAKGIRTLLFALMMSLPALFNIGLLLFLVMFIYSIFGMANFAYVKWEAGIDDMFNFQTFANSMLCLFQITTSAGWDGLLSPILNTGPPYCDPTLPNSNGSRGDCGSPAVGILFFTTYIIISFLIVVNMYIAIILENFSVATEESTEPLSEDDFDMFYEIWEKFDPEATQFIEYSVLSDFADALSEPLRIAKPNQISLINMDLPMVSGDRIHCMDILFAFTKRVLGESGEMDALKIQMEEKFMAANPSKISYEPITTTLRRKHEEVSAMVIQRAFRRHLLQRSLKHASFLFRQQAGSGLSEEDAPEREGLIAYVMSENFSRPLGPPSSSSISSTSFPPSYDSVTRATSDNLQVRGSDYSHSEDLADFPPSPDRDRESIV

[4] = target: T3, Sodium channel protein type 9 subunit alpha (Homo sapiens, UniProt Q15858); experiment: Inhibition of human Nav1.7 expressed in CHO cells under resting state by automated patch clamp electrophysiology analysis; type: cell-based
[5] = target: T3, Sodium channel protein type 9 subunit alpha; experiment: Inhibition of human Nav1.7 expressed in CHO cells under inactivated state by automated patch clamp electrophysiology analysis; type: cell-based
[6] = target: T2, Sodium channel protein type 5 subunit alpha; experiment: Inhibition of human Nav1.5 expressed in CHO cells under resting state by automated patch clamp electrophysiology analysis; type: cell-based
[7] = target: T2, Sodium channel protein type 5 subunit alpha; experiment: Inhibition of human Nav1.5 expressed in CHO cells under inactivated state by automated patch clamp electrophysiology analysis; type: cell-based
[8] = target: Sodium channel protein type 1 subunit alpha (Homo sapiens) (UniProt P35498); experiment: Inhibition of human Nav1.1 expressed in Xenopus laevis oocytes at closed state at 1 uM by two electrode voltage-clamp assay; type: cell-based; settings: Oocyte
Procedure, shortened: (§1)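 TEVC on Nav channels expressed in Xenopus laevis oocytes. Each oocyte was injected with 50 nL cRNA at 1 ng/nL and recorded 1–4 days later at 18–22 °C. Bath (mM): NaCl 96, KCl 2, CaCl2 1.8, MgCl2 2, HEPES 5, pH 7.4. Electrodes held 3 M KCl at 0.8–1.5 MΩ. Compound tested at 1 μM. Mean ± SD, n ≥ 5.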

[9] = target: Sodium channel protein type 2 subunit alpha (Rattus norvegicus) (UniProt P04775); experiment: Inhibition of rat Nav1.2 expressed in Xenopus laevis oocytes at closed state at 1 uM by two electrode voltage-clamp assay; type: cell-based; settings: Oocyte; procedure, shortened: as §1
[10] = target: Sodium channel protein type 3 subunit alpha (Rattus norvegicus) (UniProt P08104); experiment: Inhibition of rat Nav1.3 expressed in Xenopus laevis oocytes at 1 uM under inactivated state by two electrode voltage-clamp assay relative to control; type: cell-based; settings: Oocyte; procedure, shortened: as §1
[11] = target: Sodium channel protein type 4 subunit alpha (Rattus norvegicus) (UniProt P15390); experiment: Inhibition of rat Nav1.4 expressed in Xenopus laevis oocytes at closed state at 1 uM by two electrode voltage-clamp assay; type: cell-based; settings: Oocyte; procedure, shortened: as §1
[12] = target: T2, Sodium channel protein type 5 subunit alpha; experiment: Inhibition of human Nav1.5 expressed in Xenopus laevis oocytes at closed state at 1 uM by two electrode voltage-clamp assay; type: cell-based; settings: oocyte; procedure, shortened: as §1
[13] = target: Sodium channel protein type 8 subunit alpha (Mus musculus) (UniProt Q9WTU3); experiment: Inhibition of mouse Nav1.6 expressed in Xenopus laevis oocytes at closed state at 1 uM by two electrode voltage-clamp assay; type: cell-based; settings: Oocyte; procedure, shortened: as §1
[14] = target: T3, Sodium channel protein type 9 subunit alpha; experiment: Inhibition of human Nav1.7 expressed in Xenopus laevis oocytes at closed state at 1 uM by two electrode voltage-clamp assay; type: cell-based; settings: Oocyte; procedure, shortened: as §1
[15] = target: Sodium channel protein type 10 subunit alpha (Homo sapiens) (UniProt Q9Y5Y9); experiment: Inhibition of human Nav1.8 expressed in Xenopus laevis oocytes at closed state at 1 uM by two electrode voltage-clamp assay; type: cell-based; settings: Oocyte; procedure, shortened: as §1
[16] = target: Sodium channel protein type 3 subunit alpha (Rattus norvegicus) (UniProt P08104); experiment: Inhibition of rat Nav1.3 expressed in Xenopus laevis oocytes at 1 uM under resting state by two electrode voltage-clamp assay relative to control; type: cell-based; settings: Oocyte; procedure, shortened: as §1
[17] = target: T2, Sodium channel protein type 5 subunit alpha; experiment: Inhibition of human Nav1.5 expressed in CHO cells by automated patch clamp electrophysiology analysis

| Structure (SMILES) | IC50 (HepG2) [µM] | IC50 [1] [µM] | IC50 [2] [µM] | IC50 [3] [µM] | IC50 [4] [µM] | IC50 [5] [µM] | IC50 [6] [µM] | IC50 [7] [µM] | inhibition [8] | inhibition [9] | inhibition [10] [%] | inhibition [11] | inhibition (INH) [12] | inhibition [13] | inhibition [14] | inhibition [15] | inhibition [16] [%] | IC50 [17] [µM] |
| --- | --- | --- | --- | --- | --- | --- | --- | --- | --- | --- | --- | --- | --- | --- | --- | --- | --- | --- |
| COc1cc([C@@H]2c3cc4c(cc3[C@@H](O[C@@H]3O[C@@H]5CO[C@@H](C)O[C@H]5[C@H](O)[C@H]3O)[C@H]3COC(=O)[C@H]23)OCO4)cc(OC)c1O [ETOPOSIDE] | 30.2 |  |  |  |  |  |  |  |  |  |  |  |  |  |  |  |  |  |
| O=C(Nc1ccc(S(=O)(=O)Nc2nccs2)cc1)C1CC1c1ccc(F)c(F)c1 (racemic) |  | 6.9 | 0.02 | > 30 | > 30 | 7.1 | > 30 | 3 | inactive | inactive | 63 | inactive | Not Active | inactive | inactive | inactive | < 9 | > 30 |
